Data on two compounds can be found in ChEMBL document CHEMBL1124493, “Synthesis and tumor uptake of 5-82Br- and 5-131I-labeled 5-halo-1-(2-fluoro-2-deoxy-beta-D-ribofuranosyl)uracils” (J Med Chem, 1989).

The subject of data set [1] is Mus musculus. The data set is described as follows: Biodistribution of intravenously injected [82Br]-labeled compound in tumor of BDF1 female mice bearing subcutaneous Lewis lung carcinoma after 1 hours. Type of data set: ADME, organism-based. The conditions noted are these: in vivo, iv.
Data set [2] concerns Mus musculus. As to the kind of experiment: Biodistribution of intravenously injected [82Br]-labeled compound in gut of BDF1 female mice bearing subcutaneous Lewis lung carcinoma after 8 hours. The conditions noted are these: in vivo, iv. Type of data set: ADME, organism-based. The procedure, abridged: (§1)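 Female BDF1 mice with subcutaneous Lewis lung carcinoma given an iv injection of [82Br]-labelled nucleoside, 47-130 μg carrying 20-60 kBq 82Br. Tissues were excised, weighed wet and γ-counted. Values are percent injected dose per gram of wet tissue, mean ± standard deviation of six animals, with organ-to-tumour ratios derived.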

Data set [3] deals with Mus musculus. The data set is described as follows: Biodistribution of intravenously injected [82Br]-labeled compound in bone of BDF1 female mice bearing subcutaneous Lewis lung carcinoma after 1 hours. Type of data set: ADME, organism-based, Bone element. The following applies: in vivo, iv. The procedure, abridged: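 82Br-labeled nucleoside given intravenously to female BDF1 mice bearing subcutaneous Lewis lung carcinoma, at 47-130 μg carrying 20-60 kBq. Mice sacrificed at each time point. Wet-weighed tissues γ-counted. Values are percent injected dose per gram wet tissue, mean ± SD, n = 6.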

For data set [4], the system named is Mus musculus. The data set is described as follows: Biodistribution of intravenously injected [82Br]-labeled compound in tumor of BDF1 female mice bearing subcutaneous Lewis lung carcinoma after 24 hours. Type of data set: ADME, organism-based. The following applies: in vivo, iv.
For data set [5], the system named is Mus musculus. As to the kind of experiment: Biodistribution of intravenously injected [82Br]-labeled compound in muscle of BDF1 female mice bearing subcutaneous Lewis lung carcinoma after 0.25 hours. The format is ADME, organism-based, Muscle tissue. The following applies: in vivo, iv. The procedure, abridged:
as §1

Data set [6] has as its system Mus musculus. The data set is described as follows: Biodistribution of intravenously injected [82Br]-labeled compound in spleen of BDF1 female mice bearing subcutaneous Lewis lung carcinoma after 8 hours. The format is ADME, organism-based. The following applies: in vivo, iv.
Data set [7] has as its system Mus musculus. As to the kind of experiment: Biodistribution of intravenously injected [82Br]-labeled compound in stomach of BDF1 female mice bearing subcutaneous Lewis lung carcinoma after 4 hours. The conditions noted are these: in vivo, iv. Type of data set: ADME, organism-based.
Data set [8] relates to Mus musculus. As to the kind of experiment: Biodistribution of intravenously injected [82Br]-labeled compound in spleen of BDF1 female mice bearing subcutaneous Lewis lung carcinoma after 24 hours. The format is ADME, organism-based. The following applies: in vivo, iv.
In data set [9] the test system is Mus musculus. The data set is described as follows: Biodistribution of intravenously injected [82Br]-labeled compound in gut of BDF1 female mice bearing subcutaneous Lewis lung carcinoma after 24 hours. Type of data set: ADME, organism-based. The following applies: in vivo, iv. The procedure, abridged:
as §1

In data set [10] the test system is Mus musculus. As to the kind of experiment: Biodistribution of intravenously injected [82Br]-labeled compound in kidney of BDF1 female mice bearing subcutaneous Lewis lung carcinoma after 1 hours. The format is ADME, organism-based. The following applies: in vivo, iv. The procedure, abridged: as §1
The subject of data set [11] is Mus musculus. The data set is described as follows: Biodistribution of intravenously injected [82Br]-labeled compound in skin of BDF1 female mice bearing subcutaneous Lewis lung carcinoma after 8 hours. Type of data set: ADME, organism-based, Zone of skin. The following applies: in vivo, iv. The procedure, abridged:
as §1

Data set [12] concerns Mus musculus. As to the kind of experiment: Biodistribution of intravenously injected [82Br]-labeled compound in heart of BDF1 female mice bearing subcutaneous Lewis lung carcinoma after 2 hours. The format is ADME, organism-based. The following applies: in vivo, iv. The procedure, abridged:
as §1

In data set [13] the test system is Mus musculus. The data set is described as follows: Biodistribution of intravenously injected [82Br]-labeled compound in tumor of BDF1 female mice bearing subcutaneous Lewis lung carcinoma after 8 hours. Type of data set: ADME, organism-based. The conditions noted are these: in vivo, iv.
The subject of data set [14] is Mus musculus. As to the kind of experiment: Biodistribution of intravenously injected [82Br]-labeled compound in stomach of BDF1 female mice bearing subcutaneous Lewis lung carcinoma after 1 hours. Type of data set: ADME, organism-based. The following applies: in vivo, iv.
Data set [15] concerns Mus musculus. The data set is described as follows: Biodistribution of intravenously injected [131I]-labeled compound in heart of BDF1 female mice bearing subcutaneous Lewis lung carcinoma after 4 hours. Type of data set: ADME, organism-based. The conditions noted are these: in vivo, iv. The procedure, abridged: (§2)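 Female BDF1 mice bearing subcutaneous Lewis lung carcinoma received a single intravenous dose of 0.5-1.8 μg of the 131I-labeled nucleoside (55-110 kBq). They were sacrificed at set times, and tissues were weighed wet and γ-counted. Activity is expressed as percent of injected dose per gram of wet tissue, given as mean ± standard deviation for six animals.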

Data set [16] relates to Mus musculus. The data set is described as follows: Biodistribution of intravenously injected [131I]-labeled compound in muscle of BDF1 female mice bearing subcutaneous Lewis lung carcinoma after 0.5 hours. Type of data set: ADME, organism-based, Muscle tissue. The conditions noted are these: in vivo, iv. The procedure, abridged: as §2
The species entered for data set [17] is Mus musculus. As to the kind of experiment: Other urinary compounds observed in BDF1 female mice bearing lewis lung tumor after 2-3 hr of injected [131I]-compound. Type of data set: functional, tissue-based. The conditions noted are these: Urine.
The test system of data set [18] is Mus musculus. As to the kind of experiment: Biodistribution of intravenously injected [131I]-labeled compound in bone of BDF1 female mice bearing subcutaneous Lewis lung carcinoma after 2 hours. Type of data set: ADME, organism-based, Bone element. The conditions noted are these: in vivo, iv. The procedure, abridged: as §2
In data set [19] the test system is Mus musculus. The data set is described as follows: Biodistribution of intravenously injected [131I]-labeled compound in heart of BDF1 female mice bearing subcutaneous Lewis lung carcinoma after 1 hours. Type of data set: ADME, organism-based. The following applies: in vivo, iv. The procedure, abridged:
as §2

In data set [20] the test system is Mus musculus. As to the kind of experiment: Biodistribution of intravenously injected [131I]-labeled compound in bone of BDF1 female mice bearing subcutaneous Lewis lung carcinoma after 1 hours. The format is ADME, organism-based, Bone element. The conditions noted are these: in vivo, iv. The procedure, abridged: as §2
For data set [21], the species on record is Mus musculus. The data set is described as follows: Other urinary compounds observed in BDF1 female mice bearing lewis lung tumor after 6-7 hr of injected [131I]-compound. The conditions noted are these: Urine. Type of data set: functional, tissue-based.
Data set [22] concerns Mus musculus. The data set is described as follows: Biodistribution of intravenously injected [131I]-labeled compound in stomach of BDF1 female mice bearing subcutaneous Lewis lung carcinoma after 8 hours. Type of data set: ADME, organism-based. The following applies: in vivo, iv. The procedure, abridged: (§3)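 Female BDF1 mice with subcutaneous Lewis lung carcinoma given i.v. 0.5-1.8 μg of 131I-labeled nucleoside (55-110 kBq). Killed at set times. Tissues weighed wet and γ-counted. Radioactivity expressed as percent injected dose per gram wet tissue, mean ± SD of six animals.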

The subject of data set [23] is Mus musculus. As to the kind of experiment: Biodistribution of intravenously injected [131I]-labeled compound in muscle of BDF1 female mice bearing subcutaneous Lewis lung carcinoma after 0.25 hours. The conditions noted are these: in vivo, iv. The format is ADME, organism-based, Muscle tissue. The procedure, abridged: as §2
Data set [24] relates to Mus musculus. As to the kind of experiment: Biodistribution of intravenously injected [131I]-labeled compound in stomach of BDF1 female mice bearing subcutaneous Lewis lung carcinoma after 0.25 hours. Type of data set: ADME, organism-based. The following applies: in vivo, iv. The procedure, abridged:
as §3

Data set [25] is filed under the species Mus musculus. The data set is described as follows: Urinary iodide observed in BDF1 female mice bearing lewis lung tumor after 6-7 hr of injected [131I]-compound. The format is functional, tissue-based. The conditions noted are these: Urine.
The species entered for data set [26] is Mus musculus. As to the kind of experiment: Other urinary compounds observed in BDF1 female mice bearing lewis lung tumor after 24 hr of injected [131I]-compound. The format is functional, tissue-based. The following applies: Urine.
Data set [27] deals with Mus musculus. The data set is described as follows: Biodistribution of intravenously injected [131I]-labeled compound in liver of BDF1 female mice bearing subcutaneous Lewis lung carcinoma after 2 hours. Type of data set: ADME, organism-based. The conditions noted are these: in vivo, iv. The procedure, abridged: as §2
Data set [28] has as its system Mus musculus. As to the kind of experiment: Biodistribution of intravenously injected [131I]-labeled compound in lung of BDF1 female mice bearing subcutaneous Lewis lung carcinoma after 24 hours. The format is ADME, organism-based. The following applies: in vivo, iv. The procedure, abridged: as §2
For data set [29], the system named is Mus musculus. As to the kind of experiment: Biodistribution of intravenously injected [131I]-labeled compound in skin of BDF1 female mice bearing subcutaneous Lewis lung carcinoma after 0.50 hours. The format is ADME, organism-based, Zone of skin. The following applies: in vivo, iv, 0.5 h. The procedure, abridged:
as §3

Data set [30] deals with Mus musculus. The data set is described as follows: Biodistribution of intravenously injected [131I]-labeled compound in tumor of BDF1 female mice bearing subcutaneous Lewis lung carcinoma after 4 hr. Type of data set: ADME, organism-based. The following applies: in vivo, iv. The procedure, abridged:
as §3

Data set [31] has as its system Mus musculus. As to the kind of experiment: Biodistribution of intravenously injected [131I]-labeled compound in kidney of BDF1 female mice bearing subcutaneous Lewis lung carcinoma after 1 hours. Type of data set: ADME, organism-based. The following applies: in vivo, iv. The procedure, abridged: as §2
Data set [32] relates to Mus musculus. The data set is described as follows: Biodistribution of intravenously injected [131I]-labeled compound in bone of BDF1 female mice bearing subcutaneous Lewis lung carcinoma after 8 hours. The format is ADME, organism-based, Bone element. The conditions noted are these: in vivo, iv. The procedure, abridged: as §2
The subject of data set [33] is Mus musculus. As to the kind of experiment: Biodistribution of intravenously injected [131I]-labeled compound in heart of BDF1 female mice bearing subcutaneous Lewis lung carcinoma after 0.25 hours. The format is ADME, organism-based. The following applies: in vivo, iv. The procedure, abridged:
as §2

Data set [34] deals with Mus musculus. The data set is described as follows: Biodistribution of intravenously injected [131I]-labeled compound in stomach of BDF1 female mice bearing subcutaneous Lewis lung carcinoma after 24 hours. The following applies: in vivo, iv. The format is ADME, organism-based. The procedure, abridged: as §3

Consider `O=c1[nH]c(=O)n([C@H]2O[C@@H](CO)[C@H](O)[C@H]2F)cc1Br`, for which the Injected dose/g with Mus musculus [1] was found to be 0.67%; in the data set on Mus musculus [2] it was 0.33%; in the data set with Mus musculus [3], 0.26%; in the data set on Mus musculus [4], 0.32%; in the data set on Mus musculus [5] it was 0.89%; with Mus musculus [6], 0.34%. The Injected dose/g worked out at 0.4% in the data set on Mus musculus [7]; 0.24% with Mus musculus [8]; 0.22% in the data set on Mus musculus [9]; 1.12% with Mus musculus [10]; 0.34% in the data set with Mus musculus [11]; 0.48% in the data set on Mus musculus [12]. For the same compound, the figures for the Injected dose/g in the data set with Mus musculus [13] and in the data set on Mus musculus [14] were 0.46% and 0.5%, respectively.
As to `O=c1[nH]c(=O)n([C@@H]2O[C@H](CO)[C@@H](O)[C@H]2F)cc1I`, the Injected dose/g was determined as 3.5% in the data set on Mus musculus [15]; 2% in the data set with Mus musculus [16]; 1.2% in the data set on Mus musculus [18]; 5.8% with Mus musculus [19]; 1.5% in the data set on Mus musculus [20]; 5.3% in the data set with Mus musculus [22]. The Injected dose/g amounted to 2.5% in the data set with Mus musculus [23]; 3.7% in the data set on Mus musculus [24]; 2.8% in the data set with Mus musculus [27]; 0.1% in the data set with Mus musculus [28]; 3.8% with Mus musculus [29]; 3.3% with Mus musculus [30]. For the same compound, the Injected dose/g was found to be 12% with Mus musculus [31], 0.7% in the data set with Mus musculus [32], 7% with Mus musculus [33] and 0.21% in the data set with Mus musculus [34]. Further, the Radioactive constituents in the data set listed under Mus musculus [17] came to 3.5%; in the data set filed under Mus musculus [21] it was 0%; in the data set filed under Mus musculus [25], 39.8%; in the data set filed under Mus musculus [26], 0%.
